Test results reported in ChEMBL document CHEMBL1123044, “Benzodiazepine receptor binding and anticonflict activity in a series of 3,6-disubstituted pyridazino[4,3-c]isoquinolines devoid of anticonvulsant properties” (J Med Chem, 1985).

Legend:
[1] = target: GABA-A receptor; anion channel (Rattus norvegicus) (UniProt O09028+P15431+P18506+P18508+P19969+P20236+P23574+P23576+P28471+P28473+P30191+P62813+P63079+P63138+Q91ZM7+Q9ES14); test: Relative binding to GABA-A central benzodiazepine receptor in the presence and absence of 10e-4 M GABA (GABA shift); assay type: protein-complex assay
Outline: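 Rat forebrain membranes incubated in triplicate with 0.4 nM [3H]flunitrazepam and varying ligand concentrations, with or without 0.1 mM GABA, 20 min at 37 °C. Specific binding: total minus binding with 1 μM unlabelled clonazepam. The ratio compares displacement curves obtained without versus with GABA.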

[2] = target: GABA-A receptor; anion channel; test: In vitro binding affinity against benzodiazepine receptor using [3H]diazepam as radioligand; assay type: protein-complex assay
Rattus norvegicus = test: In vivo minimal effective dose for anticonflict activity by intraperitoneal administration in rats by the Vogel conflict procedure.; assay type: functional; conditions: ip, read-out: MED
Outline: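 Male Wistar rats deprived of food 24 h and water 48 h; 10 per dose given compound ip in 0.5% methocel (4 mL/kg) 30 min before test. After 15 s free drinking of sweetened milk, 0.3 mA shocks were delivered through the spout in alternating 5-s on/off cycles over 5 min; shocks counted.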

[3] = Lethal dose analysed when administered intraperitoneally; assay type: toxicity, organism-based; conditions: mouse, in vivo, ip
Outline: (§1)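 Acute toxicity was tested in male CD1 mice in groups of three per dose. Compounds were dispersed in 0.5% methocel and given ip at 10 mL/kg.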

Mus musculus [4] = test: Anticonvulsant activity against prevention of tonic extensor seizures in 50% mice in the presence of metrazole (ip administration); assay type: functional
Mus musculus [5] = test: Anticonvulsant activity against prevention of tonic extensor seizures in 50% mice in the presence of bicuculline (ip administration); assay type: functional
Outline: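 Male CD1 mice, 10 per dose, given test compound ip in 0.5% methocel (10 mL/kg). Bicuculline, 2 mg/kg sc in aqueous solution, given 30 min later, following the metrazol protocol. ED50 is the dose preventing tonic extensor seizures in 50% of mice, obtained by Finney probit analysis with 95% confidence limits.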

[6] = Lethal dose analysed in mice when administered intraperitoneally; assay type: toxicity, organism-based; conditions: mouse, in vivo, ip; outline: as §1
Mus musculus [7] = test: Anticonvulsant activity against prevention of tonic extensor seizures in 50% mice in the presence of metrazole (ip administration); 0.11-0.28; assay type: functional
Mus musculus [8] = test: Anticonvulsant activity against prevention of tonic extensor seizures in 50% mice in the presence of bicuculline (ip administration); 0.13-0.25; assay type: functional

Row | Compound | GABA ratio [1] | Ki [2] [nM] | minimal effective dose (Rattus norvegicus) [mg/kg] | LD50 [3] [mg/kg] | ED50 (Mus musculus [4]) [mg/kg] | ED50 (Mus musculus [5]) [mg/kg] | LD50 [6] [mg/kg] | ED50 (Mus musculus [7]) [%] | ED50 (Mus musculus [8]) [%]
1 | CN1CCN=C(c2ccccc2)c2cc(Cl)ccc21 [MEDAZEPAM] | 1.9 | 528 |  |  |  |  |  |  | 
2 | COc1ccc(-c2cc3nc(N4CCCC4)c4ccccc4c3nn2)cc1 |  | 18.7 | 20 | > 600 | > 100 | > 100 |  |  | 
3 | COCCN(CCOC)c1nc2cc(-c3ccc(OC)cc3)nnc2c2ccccc12 | 2 | 1180 | 10 | > 600 | > 100 | > 100 |  |  | 
4 | Cc1cc2nc(N3CCCC3)c3ccccc3c2nn1 | 1 | 245 | 20 |  | > 50 | > 50 | 200 |  | 
5 | Clc1ccc(-c2cc3nc(N4CCCC4)c4ccccc4c3nn2)cc1 |  | 3480 |  |  |  |  |  |  | 
6 | CCN(C)c1nc2cc(-c3ccccc3)nnc2c2ccccc12 | 1.5 | 65.2 | 10 | 300 | > 50 | > 50 |  |  | 
7 | c1ccc(-c2cc3ncc4ccccc4c3nn2)cc1 |  | 4000 |  |  |  |  |  |  | 
8 | CCOc1nc2cc(-c3ccccc3)nnc2c2ccccc12 |  | 1500 |  |  |  |  |  |  | 
9 | CN1C(=O)CN=C(c2ccccc2)c2cc(Cl)ccc21 [DIAZEPAM] |  |  | 0.5 |  |  |  |  | 0.2 | 0.18
10 | Clc1nc2cc(-c3ccccc3)nnc2c2ccccc12 |  | 6200 |  |  |  |  |  |  | 
11 | COc1ccc(-c2cc3nc(N(C)CC(C)O)c4ccccc4c3nn2)cc1 (centres undefined) | 1.4 | 221 | 30 | > 600 | > 100 | > 100 |  |  | 
12 | CC(O)CN(C)c1nc2cc(-c3ccccc3)nnc2c2ccccc12 (centres undefined) | 1.4 | 136 | 30 | 300 | > 50 | > 50 |  |  | 
13 | COCCN(CCOC)c1nc2cc(-c3ccc(Cl)cc3)nnc2c2ccccc12 |  | 32500 |  |  |  |  |  |  | 
14 | CC(C)Oc1nc2cc(-c3ccccc3)nnc2c2ccccc12 |  | 1900 |  |  |  |  |  |  | 
15 | Oc1nc2cc(-c3ccccc3)nnc2c2ccccc12 |  | 1700 |  |  |  |  |  |  | 
16 | COc1ccc(-c2cc3nc(N4CCCCC4)c4ccccc4c3nn2)cc1 |  | 658 | 10 | > 600 | > 100 | > 100 |  |  | 
17 | COc1ccc(-c2cc3nc(N(C)C)c4ccccc4c3nn2)cc1 | 1.7 | 63.3 | 10 | > 600 | > 100 | > 100 |  |  | 
18 | CC(O)CN(C)c1nc2cc(-c3ccc(Cl)cc3)nnc2c2ccccc12 (centres undefined) |  | 17800 |  |  |  |  |  |  | 
19 | CN(C)c1nc2cc(-c3ccc(Cl)cc3)nnc2c2ccccc12 |  | 9300 |  |  |  |  |  |  | 
20 | Cc1nnc2ccc(-c3cccc(C(F)(F)F)c3)nn12 [CI-218872] |  | 198 |  |  |  |  |  |  | 
21 | c1ccc(-c2cc3nc(N4CCOCC4)c4ccccc4c3nn2)cc1 | 1.4 | 152 | 15 | 200 | > 50 | > 50 |  |  | 
22 | COc1ccc(-c2cc3nc(N4CCC4)c4ccccc4c3nn2)cc1 |  | 69.6 | 30 | 600 | > 100 | > 100 |  |  | 
23 | CN(C)c1nc2cc(-c3ccccc3)nnc2c2ccccc12 | 1.2 | 28.4 | 10 | > 600 | > 100 | > 100 |  |  | 
24 | COc1ccc(-c2cc3nc(N4CCOCC4)c4ccccc4c3nn2)cc1 |  | 402 | 30 | > 600 | > 100 | > 100 |  |  | 
25 | c1ccc(-c2cc3nc(N4CCCC4)c4ccccc4c3nn2)cc1 | 1.6 | 11.4 | 5 | 300 | > 50 | > 50 |  |  | 
